In publication PMC6997517 (EBioMedicine, 2020):

Assays:
HEK-Blue™ hTLR4 cells = experiment: MTT cell viability, HEK-Blue hTLR4 cells; format: cell-based, human; conditions: n ≥ 3
Method in brief: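 MTT colourimetric viability assay. HEK-Blue hTLR4 cells (high-glucose DMEM, 10% FBS, normocin) seeded at 5 × 10^4/well. RAW264.7 cells seeded at 2 × 10^5/well. Both grown overnight before exposure to test compound.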

TLR4 [1] = experiment: Immunofluorescence confocal microscopy of p-p65, LPS-stimulated RAW264.7 cells; format: cell-based, murine; conditions: TIP3 50 μM, 1 h before LPS 100 ng/ml
Method in brief: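 RAW264.7 cells seeded on coverslips (2 × 10^5/well) and grown overnight. Stained with anti-p-p65 (1:1000, 2 h), then Alexa Fluor 546 secondary for 1 h. Nuclei stained with 5 µM Hoechst 33258. Fluorescence intensity quantified by confocal microscopy.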

TLR4 [2] = experiment: Cytokine ELISA, LPS-stimulated hMNCs; format: cell-based, human
Method in brief: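 Commercial human mononuclear cells kept in RPMI 1640 (2·05 mM L-glutamine, 10% FBS, penicillin/streptomycin). Seeded at 2 × 10^5/well and grown overnight. Stimulated with LPS or poly(I:C) alongside test compound. After 24 h, supernatant IL-6 and TNF-α measured by human sandwich ELISA.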

TLR9 = experiment: TNF-α secretion, CpG-ODN-stimulated RAW264.7 cells; format: cell-based, murine; conditions: TIP3 at 50 μM
Method in brief: (§1)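 RAW264.7 cells seeded at 2 × 10^5/well (96-well) or 5 × 10^5/well (24-well), grown overnight, then treated with test compound. Stimulus: poly(I:C), CpG-ODN (15), FSL-1 (16) or R848 (17). Supernatant cytokines read after 24 h by mouse ELISA kits (IFN-β, IL-6, TNF-α). Cells kept at 37 °C, 5% CO2.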

TLR4 [3] = experiment: Cytokine ELISA, LPS-stimulated RAW264.7 cells; format: cell-based, murine; conditions: n ≥ 3
Method in brief: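 Murine macrophages seeded at 2 × 10^5/well (96-well) or 5 × 10^5/well (24-well) and grown overnight, then treated with test compound and LPS. After 24 h treatment, secreted IFN-β was measured by pre-coated mouse IFN-β ELISA. Mouse IL-6 and mouse TNF-α were measured by ELISA kits.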

TLR4 [4] = experiment: Intracellular NO and ROS; format: cell-based, murine; conditions: LPS, 50 μM TIP3
Method in brief: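 RAW264.7 cells seeded at 1 × 10^6 per 6 cm dish and grown overnight. Stimulated with LPS and treated with test compound. Intracellular NO stained with DAF-FM and ROS with DCF-DA. Cellular fluorescence quantified by flow cytometry.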

TLR7/8 = experiment: TNF-α secretion, R848; format: cell-based, murine; conditions: TIP3 at 50 μM
Method in brief: as §1

CIA mice [5] = experiment: Micro-CT and histology of knee joints, CIA model; format: in vivo, mouse (DBA/1 J)
Method in brief: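 DBA/1J collagen-induced arthritis mice, dosed i.p. daily from day 22. Knee bone samples fixed in 10% formalin and scanned by in vivo micro-CT. Bone mineral density measured at 1 mm below the top of the tibia within a set region of interest. Joint sections stained with H&E and examined for synovial hyperplasia, pannus, immune-cell infiltration and joint-space narrowing.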

IL-1 receptor (IL-1R) = experiment: IL-8 secretion, IL-1β-activated THP-1 cells; format: cell-based, human; conditions: THP-1 activated with IL-1β
[6] = tested on: mice with IMQ-induced psoriasis-like disease; experiment: Histology and immunohistochemistry of back skin, psoriasis model; format: in vivo, mouse (C57BL/6)
Method in brief: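 Back-skin lesions from imiquimod-treated C57BL/6 mice fixed in 4% paraformaldehyde, paraffin-embedded and sectioned at 7 μm. H&E staining used for epidermal/dermal thickness, measured by microscopy. Immunohistochemistry done with HRP/DAB detection using primary antibodies to CD68, CD4 and IL-17.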

CIA mice [7] = experiment: Collagen-induced arthritis; format: in vivo, mouse (DBA/1 J)
Method in brief: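 Male DBA/1J mice (6–7 weeks, 20–23 g) immunised at tail base with 100 μg chicken type II collagen in an equal volume of complete Freund's adjuvant (day 0), boosted day 20. Groups of n = 7. Test compound (2·5 or 10 nmol/g) or methotrexate (2 mg/kg) in saline given i.p. once daily from day 22. Body weight, paw volume and arthritis index tracked. […] (maximum 16), twice weekly.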

TLR4 [8] = experiment: Cytokine ELISA, LPS-stimulated THP-1-derived macrophages; format: cell-based, human
Method in brief: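 THP-1 cells grown in RPMI 1640 with 10% FBS and differentiated to macrophages with 80 nM PMA for 24 h. Seeded at 2 × 10^5/well (96-well) or 5 × 10^5/well (24-well) and grown overnight. After 24 h of treatment with test compound and LPS, secreted IL-6 and TNF-α in supernatants were quantified by ELISA.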

TLR4 [9] = experiment: Quantitative RT-PCR, LPS-stimulated THP-1 cells; format: cell-based, human; conditions: TIP3 50 μM 1 h, then LPS 4 h; normalized to GAPDH
Method in brief: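 THP-1 cells pretreated with test compound (50 μM) for 1 h, then LPS (100 ng/ml) added for 4 h. Total RNA extracted with TRIzol and cDNA synthesised. SYBR Green qPCR run with primers for IL-1β, IL-6, IL-8, TNF-α, with β-actin and GAPDH as references. Relative expression calculated by the ΔΔCt method.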

TLR4 [10] = experiment: Western blot, LPS-stimulated hPBMCs; format: cell-based, human
Method in brief: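 Total protein extracted with M-PER reagent and quantified by BCA. Membranes incubated with primary antibodies overnight at 4 °C, washed in PBS/0·1% Tween 20, then HRP-conjugated secondary (1:1000) for 2 h. Bands detected by enhanced chemiluminescence, with β-actin as loading reference.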

[11] = TIP3 10 and 50 nmol/g, H&E, five skin samples per group
[12] = PAP-TIP3 10 nmol/g, treatment started from day 35

## DYDVCVCH [TIP3]
HEK-Blue™ hTLR4 cells; 12·5 to 50 μM
  cell viability / cytotoxicity: did not show any significant cytotoxicity
HEK-Blue™ hTLR4 cells; high concentration, 100 μM
  cell viability / cytotoxicity: slight cytotoxicity
TLR4 [1]
  LPS-induced p65 phosphorylation (confocal): decreased the LPS-induced p65 phosphorylation
TLR4 [2]
  TLR4-mediated IL-6 secretion: significantly inhibited
  TLR4-mediated TNF-α secretion: significantly inhibited
TLR9
  TNF-α secretion mediated by TLR9: somewhat weak inhibition
TLR4 [3]
  LPS-induced IFN-α secretion: significantly prevented in vitro production of proinflammatory cytokines (TNF-α and IL-6) and IFN-α and -β in a dose-dependent manner
  LPS-induced IFN-β secretion: significantly prevented in vitro production of proinflammatory cytokines (TNF-α and IL-6) and IFN-α and -β in a dose-dependent manner
  LPS-induced IL-6 secretion: significantly prevented in vitro production of proinflammatory cytokines (TNF-α and IL-6) and IFN-α and -β in a dose-dependent manner
  LPS-induced TNF-α secretion: significantly prevented in vitro production of proinflammatory cytokines (TNF-α and IL-6) and IFN-α and -β in a dose-dependent manner
TLR4 [4]; DAF-FM
  intracellular NO: significantly inhibited
TLR4 [4]; DCF-DA
  intracellular ROS: significantly inhibited
TLR7/8
  TNF-α secretion mediated by TLR7, TLR8: somewhat weak inhibition
CIA mice [5]; TIP3 10 nmol/g, micro-CT
  bone destruction recovery (knee joint): remarkable recovery from the bone destruction
CIA mice [5]; TIP3-treated CIA mice, Fig. 4j synovial hyperplasia score
  inflammation score: significantly lower inflammation score
CIA mice [5]; prolonged TIP3 treatment
  synovial hyperplasia score: substantially reduces inflammation
IL-1 receptor (IL-1R)
  IL-8 secretion: did not hinder the secretion of IL-8
[6]; [11]
  thickness of the dermis: noticeably attenuated thickness of the epidermis (yellow arrowheads) and dermis
  thickness of the epidermis: noticeably attenuated thickness of the epidermis
[6]; immunohistochemistry
  overexpression of CD4 in skin: effectively attenuated the overexpression of CD68, CD4
  overexpression of CD68 in skin: effectively attenuated the overexpression of CD68
  overexpression of IL-17 in skin: effectively attenuated the overexpression of CD68, CD4, and IL-17
CIA mice [7]; [12]
  arthritis index, postarthritis phase treatment: significantly inhibited when compared with the CIA mice
  body weight, postarthritis phase treatment: did not observe any significant change in body weight
  paw volume, postarthritis phase treatment: significantly inhibited when compared with the CIA mice
CIA mice [7]; TIP3 10 nmol/g or MTX 2 mg/kg, i.p. daily from day 22
  loss of body weight: not observed
CIA mice [7]; TIP3 10 nmol/g or MTX 2 mg/kg, i.p. daily from day 22, maximal score 16
  arthritis index: significantly decreased
CIA mice [7]; TIP3 10 nmol/g or MTX 2 mg/kg, i.p. daily from day 22, plethysmometer
  relative paw volume (large paw volume): TIP3 (10 nmol/g)- and MTX-injected mice did not
CIA mice [7]; i.p. once a day from day 22, vs CIA mice
  induction of RA (arthritic symptoms): significantly attenuated
TLR4 [8]
  IL-6 secretion: significant dose-dependent inhibitory effect
  TNF-α secretion: significant dose-dependent inhibitory effect
TLR4 [9]
  IL-1β mRNA expression: inhibited LPS-induced mRNA expression
  IL-6 mRNA expression: inhibited LPS-induced mRNA expression
  IL-8 mRNA expression: inhibited LPS-induced mRNA expression of these cytokines and of IL-8
  TNF-α mRNA expression: inhibited LPS-induced mRNA expression
TLR4 [10]
  activation of ATF3: hindered the activation of NF-κB and ATF3
  activation of NF-κB: hindered the activation of NF-κB
  phosphorylation of ERK: inhibited the phosphorylation of MAPKs, including ERK, JNK, and p38
  phosphorylation of IRF3: hindered the activation of NF-κB and ATF3 and the phosphorylation of IRF3
  phosphorylation of JNK: inhibited the phosphorylation of MAPKs, including ERK, JNK, and p38
  phosphorylation of p38: inhibited the phosphorylation of MAPKs, including ERK, JNK, and p38
